Legend:
[1] = target: Serine/threonine-protein kinase PAK 5 (Homo sapiens) (UniProt Q9P286); experiment: Binding affinity to wild-type human partial length PAK7 (Y400 to H719 residues) expressed in bacterial expression system assessed as residual binding level at 1 uM by Kinomescan method relative to control
[2] = test system: Tyrosine-protein kinase ABL1 (Homo sapiens), P00519 [T315I]; experiment: Binding affinity to human non-phosphorylated ABL1 T315I mutant (S229 to K512 residues) expressed in mammalian expression system assessed as residual binding level at 1 uM by Kinomescan method relative to control
Summary of the method: (§1)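 KinomeScan active site-directed competition binding panel (468 kinases), compound tested at 1 μM. Result expressed as remaining kinase signal versus DMSO control (percent of control).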

[3] = target: Insulin receptor (Homo sapiens) (UniProt P06213); experiment: Binding affinity to wild-type human partial length INSR (P997 to E1318 residues) expressed in mammalian expression system assessed as residual binding level at 1 uM by Kinomescan method relative to control
[4] = test system: Phosphatidylinositol 4,5-bisphosphate 3-kinase catalytic subunit alpha isoform (Homo sapiens), P42336 [C420R]; experiment: Binding affinity to human partial length PIK3CA C420R mutant (R108 to N1068 residues) expressed in mammalian expression system assessed as residual binding level at 1 uM by Kinomescan method relative to control; summary of the method: as §1
[5] = target: Serine/threonine-protein kinase Chk2 (Homo sapiens) (UniProt O96017); experiment: Binding affinity to wild-type human partial length CHEK2 (S253 to E574 residues) expressed in bacterial expression system assessed as residual binding level at 1 uM by Kinomescan method relative to control
Summary of the method: (§2)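 KinomeScan, an active site-directed competition binding panel of 468 kinases. The test compound was at 1 μM. The readout is remaining kinase binding as a percentage of the DMSO control. Scores above 35% were treated as weak binding and not listed.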

[6] = target: Cyclin-dependent kinase 2 (Homo sapiens) (UniProt P24941); experiment: Binding affinity to wild-type human full length CDK2 (M1 to L298 residues) expressed in bacterial expression system assessed as residual binding level at 1 uM by Kinomescan method relative to control
Summary of the method: (§3)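 Active-site-directed KinomeScan competition binding panel covering 468 kinases, compound tested at 1 μM. Each readout is the kinase signal remaining with compound, expressed as a percentage of the DMSO control. […]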

[7] = target: Ribosomal protein S6 kinase alpha-4 (Homo sapiens) (UniProt O75676); experiment: Binding affinity to wild-type human partial length C-terminal RPS6KA4 kinase domain 2 (M375 to T705 residues) expressed in mammalian expression system assessed as residual binding level at 1 uM by Kinomescan method relative to control
[8] = target: Tyrosine-protein kinase BTK (Homo sapiens) (UniProt Q06187); experiment: Binding affinity to wild-type human full length BTK (M1 to S659 residues) expressed in mammalian expression system assessed as residual binding level at 1 uM by Kinomescan method relative to control; summary of the method: as §2
[9] = target: Epithelial discoidin domain-containing receptor 1 (Homo sapiens) (UniProt Q08345); experiment: Binding affinity to wild-type human partial length DDR1 (R565 to V876 residues) expressed in bacterial expression system assessed as residual binding level at 1 uM by Kinomescan method relative to control
Summary of the method: (§4)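 Active-site-directed competition binding panel of 468 kinases (KinomeScan), compound at 1 μM. The read-out is kinase remaining bound, given as a percentage of the DMSO control. […]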

[10] = target: Tyrosine-protein kinase Lck (Homo sapiens) (UniProt P06239); experiment: Binding affinity to wild-type human partial length LCK (R207 to P509 residues) expressed in bacterial expression system assessed as residual binding level at 1 uM by Kinomescan method relative to control; summary of the method: as §4
[11] = target: Serine/threonine-protein kinase Nek7 (Homo sapiens) (UniProt Q8TDX7); experiment: Binding affinity to wild-type human full length NEK7 (M1 to S302 residues) expressed in bacterial expression system assessed as residual binding level at 1 uM by Kinomescan method relative to control
Summary of the method: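 Active-site-directed competition binding panel (KinomeScan) covering 468 kinases. Test agent was screened at 1 μM. The read-out is the remaining kinase signal expressed relative to a DMSO control. Scores above 35%, taken as weak binding, were not reported.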

[12] = target: Cyclin-dependent kinase 7 (Homo sapiens) (UniProt P50613); experiment: Binding affinity to wild-type human full length CDK7 (M1 to L344 residues) expressed in mammalian expression system assessed as residual binding level at 1 uM by Kinomescan method relative to control; summary of the method: as §3
[13] = target: Serine/threonine-protein kinase Nek2 (Homo sapiens) (UniProt P51955); experiment: Binding affinity to wild-type human partial length NEK2 (M1 to K309 residues) expressed in bacterial expression system assessed as residual binding level at 1 uM by Kinomescan method relative to control
[14] = target: Dual specificity protein kinase CLK4 (Homo sapiens) (UniProt Q9HAZ1); experiment: Binding affinity to wild-type human partial length CLK4 (R135 to K481 residues) expressed in bacterial expression system assessed as residual binding level at 1 uM by Kinomescan method relative to control
[15] = target: Focal adhesion kinase 1 (Homo sapiens) (UniProt Q05397); experiment: Binding affinity to wild-type human partial length FAK (D402 to R696 residues) expressed in bacterial expression system assessed as residual binding level at 1 uM by Kinomescan method relative to control
[16] = target: Receptor-interacting serine/threonine-protein kinase 2 (Homo sapiens) (UniProt O43353); experiment: Binding affinity to wild-type human partial length RIPK2 (M1 to K310 residues) expressed in bacterial expression system assessed as residual binding level at 1 uM by Kinomescan method relative to control
[17] = target: Serine/threonine-protein kinase 32C (Homo sapiens) (UniProt Q86UX6); experiment: Binding affinity to wild-type human partial length YANK3 (M68 to G486 residues) expressed in bacterial expression system assessed as residual binding level at 1 uM by Kinomescan method relative to control
[18] = test system: Hepatocyte growth factor receptor (Homo sapiens), P08581 [Y1235D]; experiment: Binding affinity to human partial length MET Y1235D mutant (D1010 to S1367 residues) expressed in bacterial expression system assessed as residual binding level at 1 uM by Kinomescan method relative to control; summary of the method: as §1
[19] = target: Ribosomal protein S6 kinase beta-1 (Homo sapiens) (UniProt P23443); experiment: Binding affinity to wild-type human partial length S6K1 (M1 to S421 residues) expressed in mammalian expression system assessed as residual binding level at 1 uM by Kinomescan method relative to control
[20] = target: Bone morphogenetic protein receptor type-2 (Homo sapiens) (UniProt Q13873); experiment: Binding affinity to wild-type human partial length BMPR2 (R179 to Q526 residues) expressed in mammalian expression system assessed as residual binding level at 1 uM by Kinomescan method relative to control
[21] = target: Serine/threonine-protein kinase MAK (Homo sapiens) (UniProt P20794); experiment: Binding affinity to wild-type human partial length MAK (M1 to P314 residues) expressed in bacterial expression system assessed as residual binding level at 1 uM by Kinomescan method relative to control; summary of the method: as §4
Serine/threonine-protein kinase MAK (Homo sapiens), sequence (P20794 whole entry, the tested form may be a part): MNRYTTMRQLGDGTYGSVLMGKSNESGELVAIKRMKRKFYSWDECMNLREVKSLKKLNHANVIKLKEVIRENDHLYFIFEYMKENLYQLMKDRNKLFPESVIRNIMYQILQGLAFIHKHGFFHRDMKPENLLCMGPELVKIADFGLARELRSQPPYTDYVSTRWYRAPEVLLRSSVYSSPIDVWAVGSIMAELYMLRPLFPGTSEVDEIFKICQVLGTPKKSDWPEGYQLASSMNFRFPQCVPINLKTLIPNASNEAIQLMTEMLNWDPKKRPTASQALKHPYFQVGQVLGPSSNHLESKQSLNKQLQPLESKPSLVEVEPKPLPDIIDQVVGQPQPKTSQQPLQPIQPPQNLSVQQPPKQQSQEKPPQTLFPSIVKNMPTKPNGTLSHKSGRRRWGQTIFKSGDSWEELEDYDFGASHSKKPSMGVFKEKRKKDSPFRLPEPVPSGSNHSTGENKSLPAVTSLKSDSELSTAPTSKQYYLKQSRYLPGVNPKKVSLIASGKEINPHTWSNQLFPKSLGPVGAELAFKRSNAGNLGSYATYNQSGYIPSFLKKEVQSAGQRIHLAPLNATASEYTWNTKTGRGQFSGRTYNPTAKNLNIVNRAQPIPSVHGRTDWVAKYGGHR

Serine/threonine-protein kinase Nek2 (Homo sapiens), sequence (P51955 whole entry, the tested form may be a part): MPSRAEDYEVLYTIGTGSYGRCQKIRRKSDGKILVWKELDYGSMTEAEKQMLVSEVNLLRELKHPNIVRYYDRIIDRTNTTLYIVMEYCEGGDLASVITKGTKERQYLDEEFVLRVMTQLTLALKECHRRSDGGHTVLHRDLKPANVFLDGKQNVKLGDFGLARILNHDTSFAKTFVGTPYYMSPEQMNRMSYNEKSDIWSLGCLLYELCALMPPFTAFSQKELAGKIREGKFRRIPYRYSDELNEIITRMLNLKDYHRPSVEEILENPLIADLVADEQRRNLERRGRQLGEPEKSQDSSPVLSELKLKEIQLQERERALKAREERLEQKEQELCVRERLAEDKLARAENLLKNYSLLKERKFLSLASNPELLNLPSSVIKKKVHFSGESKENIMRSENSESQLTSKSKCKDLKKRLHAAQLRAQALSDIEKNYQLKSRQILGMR
Epithelial discoidin domain-containing receptor 1 (Homo sapiens), sequence (Q08345 whole entry, the tested form may be a part): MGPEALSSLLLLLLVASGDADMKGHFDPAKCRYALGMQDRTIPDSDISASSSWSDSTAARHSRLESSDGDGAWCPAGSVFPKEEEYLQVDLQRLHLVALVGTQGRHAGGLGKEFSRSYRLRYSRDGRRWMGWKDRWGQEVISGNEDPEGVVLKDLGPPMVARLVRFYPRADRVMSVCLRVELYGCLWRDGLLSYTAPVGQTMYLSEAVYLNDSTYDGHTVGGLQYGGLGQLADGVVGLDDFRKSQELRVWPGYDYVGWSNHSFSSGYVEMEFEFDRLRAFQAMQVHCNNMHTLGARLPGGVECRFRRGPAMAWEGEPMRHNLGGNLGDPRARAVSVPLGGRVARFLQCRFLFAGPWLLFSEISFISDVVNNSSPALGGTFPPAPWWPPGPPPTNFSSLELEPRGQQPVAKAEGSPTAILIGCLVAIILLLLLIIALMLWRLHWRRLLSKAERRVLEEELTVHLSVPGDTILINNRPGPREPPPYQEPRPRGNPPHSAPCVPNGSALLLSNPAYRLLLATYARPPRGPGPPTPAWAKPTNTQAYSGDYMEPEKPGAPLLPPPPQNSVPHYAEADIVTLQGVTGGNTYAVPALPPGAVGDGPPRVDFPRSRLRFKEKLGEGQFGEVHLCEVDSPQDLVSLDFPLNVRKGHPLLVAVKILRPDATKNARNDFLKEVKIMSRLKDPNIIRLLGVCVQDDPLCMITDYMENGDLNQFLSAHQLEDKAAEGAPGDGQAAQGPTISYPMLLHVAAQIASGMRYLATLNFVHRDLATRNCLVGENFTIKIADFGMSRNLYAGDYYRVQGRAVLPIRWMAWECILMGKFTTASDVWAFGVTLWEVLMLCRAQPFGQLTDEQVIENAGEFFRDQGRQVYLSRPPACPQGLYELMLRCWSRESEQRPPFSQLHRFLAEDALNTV
Tyrosine-protein kinase Lck (Homo sapiens), sequence (P06239 2-509 limits assumed): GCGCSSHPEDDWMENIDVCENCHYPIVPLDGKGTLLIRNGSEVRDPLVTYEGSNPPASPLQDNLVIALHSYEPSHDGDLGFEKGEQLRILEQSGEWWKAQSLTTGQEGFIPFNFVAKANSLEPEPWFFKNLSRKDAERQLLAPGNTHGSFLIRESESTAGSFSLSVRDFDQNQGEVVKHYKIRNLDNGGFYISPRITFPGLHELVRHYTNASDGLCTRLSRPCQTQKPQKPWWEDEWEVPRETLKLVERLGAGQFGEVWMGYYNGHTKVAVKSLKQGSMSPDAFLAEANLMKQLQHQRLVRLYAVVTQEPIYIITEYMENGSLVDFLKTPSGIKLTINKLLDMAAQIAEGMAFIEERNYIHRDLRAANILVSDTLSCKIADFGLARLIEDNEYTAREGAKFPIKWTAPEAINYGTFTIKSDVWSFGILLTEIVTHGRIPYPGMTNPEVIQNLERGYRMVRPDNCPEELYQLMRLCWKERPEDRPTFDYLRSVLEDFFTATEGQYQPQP
Serine/threonine-protein kinase Nek7 (Homo sapiens), sequence (Q8TDX7 whole entry, looked up, the tested form may be a part): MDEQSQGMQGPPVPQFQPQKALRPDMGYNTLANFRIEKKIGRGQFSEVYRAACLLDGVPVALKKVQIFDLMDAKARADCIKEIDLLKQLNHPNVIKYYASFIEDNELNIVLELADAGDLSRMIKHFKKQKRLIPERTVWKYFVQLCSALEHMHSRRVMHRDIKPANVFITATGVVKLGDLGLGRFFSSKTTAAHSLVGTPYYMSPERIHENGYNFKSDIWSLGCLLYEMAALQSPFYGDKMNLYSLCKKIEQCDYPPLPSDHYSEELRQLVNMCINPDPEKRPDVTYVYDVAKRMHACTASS
Cyclin-dependent kinase 7 (Homo sapiens), sequence (P50613 whole entry, the tested form may be a part): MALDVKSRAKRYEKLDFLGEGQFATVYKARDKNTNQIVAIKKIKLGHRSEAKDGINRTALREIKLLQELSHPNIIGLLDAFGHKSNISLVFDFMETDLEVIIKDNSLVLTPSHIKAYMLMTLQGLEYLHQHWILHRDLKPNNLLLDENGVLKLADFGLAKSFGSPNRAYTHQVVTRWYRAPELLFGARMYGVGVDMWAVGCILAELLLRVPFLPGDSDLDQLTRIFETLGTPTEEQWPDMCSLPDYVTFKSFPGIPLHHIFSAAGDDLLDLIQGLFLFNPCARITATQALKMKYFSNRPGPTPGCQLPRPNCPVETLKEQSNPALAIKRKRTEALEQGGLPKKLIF
Phosphatidylinositol 4,5-bisphosphate 3-kinase catalytic subunit alpha isoform (Homo sapiens), P42336 [C420R], sequence (P42336 whole entry C420R, the tested form may be a part, canonical isoform): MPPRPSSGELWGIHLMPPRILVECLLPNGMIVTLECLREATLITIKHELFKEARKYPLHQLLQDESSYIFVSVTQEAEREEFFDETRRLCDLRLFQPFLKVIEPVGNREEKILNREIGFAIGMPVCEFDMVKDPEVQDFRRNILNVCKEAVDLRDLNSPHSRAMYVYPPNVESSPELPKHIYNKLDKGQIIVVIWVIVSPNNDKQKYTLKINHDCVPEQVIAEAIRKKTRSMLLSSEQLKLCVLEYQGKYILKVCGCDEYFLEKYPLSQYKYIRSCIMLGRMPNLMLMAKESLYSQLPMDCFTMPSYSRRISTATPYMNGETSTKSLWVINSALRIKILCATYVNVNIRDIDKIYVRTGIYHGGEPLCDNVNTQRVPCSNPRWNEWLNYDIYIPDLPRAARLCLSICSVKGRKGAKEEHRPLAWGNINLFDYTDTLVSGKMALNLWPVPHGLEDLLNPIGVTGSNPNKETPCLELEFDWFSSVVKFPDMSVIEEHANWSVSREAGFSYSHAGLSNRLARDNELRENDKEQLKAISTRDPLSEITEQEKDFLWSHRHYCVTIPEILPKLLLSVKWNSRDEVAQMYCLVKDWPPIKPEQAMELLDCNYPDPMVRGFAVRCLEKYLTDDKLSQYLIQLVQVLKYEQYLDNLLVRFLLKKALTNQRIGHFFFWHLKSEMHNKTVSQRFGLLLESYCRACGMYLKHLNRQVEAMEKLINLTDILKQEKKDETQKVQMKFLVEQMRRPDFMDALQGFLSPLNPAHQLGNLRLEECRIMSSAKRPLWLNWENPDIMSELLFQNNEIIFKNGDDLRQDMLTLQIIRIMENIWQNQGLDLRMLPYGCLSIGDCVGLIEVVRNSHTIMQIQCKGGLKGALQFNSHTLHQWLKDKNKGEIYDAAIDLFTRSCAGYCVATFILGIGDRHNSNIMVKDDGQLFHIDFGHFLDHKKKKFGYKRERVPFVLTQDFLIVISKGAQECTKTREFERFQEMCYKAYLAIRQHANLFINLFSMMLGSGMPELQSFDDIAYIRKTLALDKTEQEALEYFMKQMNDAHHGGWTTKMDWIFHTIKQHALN
Ribosomal protein S6 kinase beta-1 (Homo sapiens), sequence (P23443 whole entry, looked up, the tested form may be a part): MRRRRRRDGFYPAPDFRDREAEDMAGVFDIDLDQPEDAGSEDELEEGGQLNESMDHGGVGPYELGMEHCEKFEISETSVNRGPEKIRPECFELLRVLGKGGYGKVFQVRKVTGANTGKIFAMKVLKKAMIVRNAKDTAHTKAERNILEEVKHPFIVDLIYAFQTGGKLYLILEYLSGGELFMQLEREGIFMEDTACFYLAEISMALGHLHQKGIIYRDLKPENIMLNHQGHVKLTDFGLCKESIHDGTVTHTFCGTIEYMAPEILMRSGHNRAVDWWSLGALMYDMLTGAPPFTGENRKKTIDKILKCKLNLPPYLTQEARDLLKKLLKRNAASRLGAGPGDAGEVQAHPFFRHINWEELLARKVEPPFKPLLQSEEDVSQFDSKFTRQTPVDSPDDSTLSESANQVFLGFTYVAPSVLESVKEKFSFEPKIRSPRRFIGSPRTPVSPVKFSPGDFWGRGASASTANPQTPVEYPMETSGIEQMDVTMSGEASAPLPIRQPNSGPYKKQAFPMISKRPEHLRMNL

C=CC(=O)Nc1ccccc1Nc1nc(Nc2ccc(N3CCN(C)CC3)cc2)ncc1C(=O)Nc1c(C)cccc1Cl
Activity [1]: 100% | Activity [2]: 100% | Activity [3]: 100% | Activity [4]: 100% | Activity [5]: 90% | Activity [6]: 100% | Activity [7]: 100% | Activity [8]: 0.1% | Activity [9]: 1.1% | Activity [10]: 0.25% | Activity [11]: 100% | Activity [12]: 100% | Activity [13]: 100% | Activity [14]: 100% | Activity [15]: 100% | Activity [16]: 100% | Activity [17]: 100% | Activity [18]: 100% | Activity [19]: 95% | Activity [20]: 100% | Activity [21]: 70%

From ChEMBL document CHEMBL4354843, “Structure-Based Design of a Potent and Selective Covalent Inhibitor for SRC Kinase That Targets a P-Loop Cysteine” (J Med Chem, 2020)
